A selection: hits, their analogues and other compounds. The true share with any hit is near 2.2%.
PfGluPho inh = PfG6PD enzyme inhibitors, primary screen, biochemical, fluorescence intensity, uHTS. glucose-6-phosphate dehydrogenase-6-phosphogluconolactonase (Plasmodium falciparum 3D7). PfGluPho enzyme, NADPH resazurin-diaphorase fluorescence. inhibition, % at 20 µM. 0.78% of 350,000 active. AID 504690, 2011;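 active = inhibition reaching at least a set limit at 20 µM in the primary screen, cut at about 59% in these data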;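 note: 0% = DMSO wells with substrate and 100% = DMSO wells lacking glucose-6-phosphate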
ABHD5-PLIN5 inh = ABHD5-PLIN5 interaction inhibitors, primary screen, cell lysate, split luciferase complementation, luminescence. Perilipin-5 (Homo sapiens) + 1-acylglycerol-3-phosphate O-acyltransferase ABHD5 (Homo …. Split G. princeps luciferase complementation, 4 h. inhibition, % at 4 µM. 0.78% of 360,000 active. AID 602281, 2012;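 active = inhibition above the mean inhibition across every tested compound plus 3 SD, cut at about 22% in these data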;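 note: 0% = DMSO only wells and the 100% control is not disclosed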
Target sequence (Q00G26 whole entry, looked up): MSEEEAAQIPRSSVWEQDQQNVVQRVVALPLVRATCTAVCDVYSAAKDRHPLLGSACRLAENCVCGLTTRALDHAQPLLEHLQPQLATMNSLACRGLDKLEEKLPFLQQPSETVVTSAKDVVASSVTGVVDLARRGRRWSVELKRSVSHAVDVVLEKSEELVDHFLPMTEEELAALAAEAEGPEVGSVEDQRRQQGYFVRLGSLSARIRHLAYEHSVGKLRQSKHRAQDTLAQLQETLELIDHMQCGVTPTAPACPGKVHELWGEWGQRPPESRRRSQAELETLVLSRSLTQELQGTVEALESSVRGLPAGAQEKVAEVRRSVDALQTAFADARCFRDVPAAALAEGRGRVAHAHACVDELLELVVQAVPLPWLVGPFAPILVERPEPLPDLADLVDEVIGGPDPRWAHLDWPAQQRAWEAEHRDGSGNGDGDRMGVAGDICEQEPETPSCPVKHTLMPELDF
Target sequence (Q8WTS1 whole entry, looked up): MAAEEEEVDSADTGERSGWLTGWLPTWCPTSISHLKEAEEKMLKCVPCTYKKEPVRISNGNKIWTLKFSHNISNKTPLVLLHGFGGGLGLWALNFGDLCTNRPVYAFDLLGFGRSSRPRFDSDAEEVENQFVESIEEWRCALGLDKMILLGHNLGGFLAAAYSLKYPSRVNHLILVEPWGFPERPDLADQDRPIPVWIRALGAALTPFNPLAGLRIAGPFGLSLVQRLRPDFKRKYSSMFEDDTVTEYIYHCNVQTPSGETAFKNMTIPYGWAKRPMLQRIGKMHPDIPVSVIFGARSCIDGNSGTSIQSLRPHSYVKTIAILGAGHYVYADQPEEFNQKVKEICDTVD
HKDC1 inhibitor = HKDC1 hexokinase inhibitors, primary screen, biochemical, fluorescence, uHTS | Q2TB90 | recombinant HKDC1, G6PDH/diaphorase resazurin coupled fluorescence | inhibition, % at 20 µM | 0.16% of 340,000 active | AID 493160, 2011;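 active = inhibition above about 35% when tested at 20 µM, limit read from the data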;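 note: plate controls were DMSO wells with enzyme for no effect and DMSO wells lacking enzyme for full effect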
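Test system: recombinant HKDC1 (HK5) hexokinase enzyme, produced in-house; Amount: enzyme 5 µg/mL final; Buffer or medium: Tris pH 8.0 buffer with MgCl2, Tween-20, BSA, BME; Reagent: glucose and ATP substrates; Doses: 20 µM test compound, 1% DMSO; Incubation: 90 min reaction incubation at room temperature, dark; Detection: resorufin fluorescence at 613 nm.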
Exocytosis inh = LAMP-1 surface exposure blockers, TALL-104 cells – cell-based, flow cytometry, MLPCN library, primary screen; TALL-104 LAMP-1 surface exposure; cells stimulated with thapsigargin and PMA; inhibition, % at 10 µM; 0.66% of 360,000 active;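 active = inhibition above about 55%, limit read from the data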
An asterisk follows results filed as active; · = no result shown.

SMILES	PfGluPho inh	ABHD5-PLIN5 inh	HKDC1 inhibitor	Exocytosis inh
Cc1ccc(C(=O)N/C(=C\c2ccc(-c3ccccc3[N+](=O)[O-])o2)C(=O)NCCCN2CCOCC2)cc1	20	-8	8	91*
CCOC(=O)c1c(CSC(=N)N)n(C)c2cc(Br)c(OC(C)=O)cc12	9	17	2	49
C#CCOCCOCCOCCNc1nc(N2CCN(C(=O)CCCCCCCCCCNC(=O)[C@H]([C@@H](C)CC)n3cc(CCCCCN)nn3)CC2)nc(N2CCN(C(=O)CCCCCCCCCCNC(=O)[C@@H]([C@H](C)O)n3cc(C)nn3)CC2)n1	55	41*	-10	-8
Cc1nn(C)c(C(=O)Sc2cccc(Cl)c2)c1[N+](=O)[O-]	24	3	3	64*
CN(C)c1ccc(N=Nc2ccc(S(N)(=O)=O)cc2)cc1	20	7	13	-3
COc1ccc(S(=O)(=O)N(C)C2(C)CCS(=O)(=O)C2)cc1OC (configuration not stated)	-4	-6	6	4
O=C(Nc1ccc(Cl)c(Cl)c1)c1ccc(Cl)c(Cl)c1	6	-16	2	3
CCOc1ccc(CCN2C(=S)N([C@@H](Cc3ccc(O)cc3)CN3CCC[C@@H]3CN3C(=S)NC[C@@H]3CC(C)C)C[C@@H]2Cc2ccc(O)cc2)cc1	·	34*	·	55
CC(C)(C)OC(=O)NCC12C=CC(O1)C1C(=O)N(Cc3ccccc3)C(=O)C12 (configuration not stated)	11	5	-1	85*
O=C(NNc1ccccc1)c1ccc(Cl)c(Cl)c1	12	2	0	-6
C=Cc1ncc(OC)c2c1[nH]c1ccccc12	20	24*	7	34
O=C(C[n+]1cc(-c2ccc(Cl)c(Cl)c2)n2c1CCC2)N1c2ccccc2Sc2ccccc21	-24	34*	13	-4
O=Cc1cc2ccccc2nc1SCCCF	6	-3	-3	59*
COc1cc(/C=N/NC(=O)c2cccnc2)ccc1OC(=O)c1ccc([N+](=O)[O-])cc1	-25	3	-4	76*
Cc1cc(F)ccc1NC(=O)CCc1ccc(S(=O)(=O)N2CCOCC2)cc1	2	6	6	2
O=C(c1ccco1)N1CCC(c2nc(-c3ccc(F)cc3)no2)CC1	-15	0	-8	-3
CCCC(=O)N1CCC1(C)C(=O)NS(=O)(=O)c1cccc(Cl)c1 (configuration not stated)	·	3	·	-3
Cc1ccc(NC(=O)c2cnccn2)nc1	-1	4	2	15
NC(=O)c1cc[n+](CC2=C(C(=O)O)N3C(=O)[C@@H](NC(=O)C(c4ccccc4)S(=O)(=O)[O-])[C@H]3SC2)cc1 (some centres not stated)	71*	-3	13	-3
O=C(O)CCN1C(=O)/C(=C/c2ccc(-c3nc4ccccc4s3)o2)SC1=S	5	-4	-3	98*
Cc1ccc(N=Cc2cccc(O)c2O)c(C)c1	·	-46	·	93*
COc1ccccc1C(CNC(=O)c1cccc(S(=O)(=O)N2c3ccccc3CC2C)c1)N(C)C (configuration not stated)	-16	23*	-1	-8
CCOc1ccccc1N(CC(=O)NCC1CCCO1)C(=O)CCC(=O)Nc1nccs1 (configuration not stated)	-4	-7	-8	-6
Oc1ccc(N2CCN(c3ncnc4sc5c(c34)CCC5)CC2)cc1	62*	8	6	2
O=C(O)COc1ccccc1C(Nc1cccnc1)c1cc(Cl)c2cccnc2c1O (configuration not stated)	1	26*	8	-5
SMILES	PfGluPho inh	ABHD5-PLIN5 inh	HKDC1 inhibitor	Exocytosis inh
C/C(CC(=O)NC1CCCC1)=N\NC(=O)Cc1cccs1	-13	63*	-7	-2
CCN1C(=O)[C@@H]2[C@@H]3CN(S(=O)(=O)c4ccc(C)cc4)[C@@H](c4ccccc4)[C@@H]3C(=O)C[C@@H]2C1=O	·	-2	·	-1
O=C(C#Cc1ccccc1)c1cccc([N+](=O)[O-])c1	43	16	37*	54
CC(=O)Nc1nonc1NC(C)=O	-12	1	-5	-1
O=C(C1CN(C(=O)c2cc3ccccc3o2)c2ccccc2O1)N1CCCCC1 (configuration not stated)	3	-6	·	0
Cc1cc2nc3ccc(=[N+](C)C)cc-3sc2cc1N	102*	9	47*	-4
CSCCC(NC(=O)COc1ccccc1)C(=O)N(C)Cc1ccc(SC)cc1 (configuration not stated)	6	-4	-6	-3
Cc1cc(C)c(S(=O)(=O)Nc2cccc(-n3cnnn3)c2)c(C)c1	-1	3	-1	32
COc1ccc(Nc2nc(N)nc(CCl)n2)cc1	6	-1	-1	57*
O=[N+]([O-])c1ccc(/C=N/N=C/c2ccc([N+](=O)[O-])o2)o1	60*	10	27	63*
Cc1ccc(S(=O)(=O)N2CCOCC2)cc1C(=O)N1CCC(Cc2ccccc2)CC1	-3	-6	1	30
COc1ccc(OC)c2[nH]c(C(=O)N/N=C/c3ccccc3O)cc12	2	1	-11	31
O=C(c1nnsc1S(=O)c1ccc(Cl)cc1)N1CCOCC1 (configuration not stated)	15	73*	2	43
Cc1ccc(-c2nnnn2-c2ccc(C)cc2)cc1	19	-1	-4	0
Cc1cc2c(N=O)c(NO)ccc2[nH]1	70*	1	-3	0
CCCCC(C(=O)OCC)C(N)Cc1ccc(F)cc1 (configuration not stated)	-12	2	-2	1
O=C(Nc1ccccc1Cl)C(Cl)C(=O)c1ccccc1 (configuration not stated)	-6	-17	-1	-3
CC(=O)NC(Cc1ccc(O)cc1)C(=O)NN (configuration not stated)	1	-8	-1	4
COc1ccccc1NNC(=O)C(O)(c1ccccc1)c1ccccc1	0	-4	1	104*
O=C(N/N=C/c1cccc([N+](=O)[O-])c1)c1cc(-c2ccc3c(c2)OCO3)n[nH]1	-19	-5	10	-12
Cc1ccc(NS(=O)(=O)c2c(C)[nH]c(C)c2C(=O)N2CCCCC2)c(Br)c1	4	-1	-2	1
S=C(Nc1ccc(Cl)cc1)NC1CCN(Cc2ccccc2)CC1	7	5	0	69*
Nc1ccccc1Sc1nc2ccccc2[nH]1	62*	-8	1	61*
O=C(c1ccco1)N1CCN(C(=O)c2ccc(-c3ccc(Cl)cc3)o2)CC1	3	3	-3	0
COc1ccc(CCN2C(=O)c3[nH]nc(-c4ccccc4O)c3C2c2cccc(Cl)c2)cc1 (configuration not stated)	21	-4	5	62*

Screening results deposited in PubChem BioAssay by several laboratories.
